In general, viability refers to a read-out of living cells in per cent, often relative to untreated cells. Usually inhibition stands for the drop in the measured response relative to a control, in per cent.

Molecules are shown by their SMILES. A number with no mark means an inactive call. Records with an inconclusive call do not appear. Calls of active or inactive are those of the source.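 How the source made its calls, unless noted: active means viability at or below 27.92% in each of two runs, the all-compound median minus 4 SD; inconclusive means no clear call, values can overlap the other calls; inactive means the rest.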

This is an account of results in PubChem BioAssay.

The nature of assay [1]: S. cerevisiae growth inhibition in permissive medium (OD615), pilot counter-assay for S. cerevisiae lifespan shortening project, permissive growth control (AID 705;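 active means growth inhibition above 25% in both replicates, a cutoff set 3 SD above the mean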). To be noted: OD615, 24 h, at 10 µM, active compounds read high. An outline of the steps: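 Test system: Saccharomyces cerevisiae strain carrying genetically modified DeaD replicative-lifespan system; buffer or medium: SC raffinose/galactose permissive medium; dosing: one dose 10 µM, DMSO 0.25% final; times: 24 h exposure, 30 °C; measured by: OD at 615 nm; read-out basis: growth inhibition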

A short description of assay [2]: S. cerevisiae growth inhibition in restrictive medium, OD615, pilot screen, restrictive growth control, yeast lifespan reduction project (AID 706;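 active means growth inhibition above a set limit, 3 SD over mean compound inhibition, in both replicates, cut at about 43% in these data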;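 further: modified DeaD lifespan yeast strain shifted to restrictive glucose medium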). To be noted: OD615, 48 h, at 10 µM, active compounds read high. An outline of the steps:
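material = engineered S. cerevisiae DeaD strain | buffer or medium = glucose-based CSMM-D restrictive medium | dosing = one concentration, 10 µM final, 0.25% DMSO | schedule = 4 h pre-growth plus 48 h compound exposure, 30 °C | detection = OD615 absorbance reading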

Assay [3] can be described thus: doxorubicin toxicity protection in MRP-1 cells – H69AR cells, CellTiter-Glo, duplicate, MRP-1 activator project, pilot screen (AID 807;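 active means viability increase at or above a cutoff of the median across tested compounds plus 3 SD, cut at about 8.5% in these data, passing the limit was not always enough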;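 further: compound pretreatment 18-22 h then 72 h combined with doxorubicin; 0% = doxorubicin alone and 100% = vehicle without doxorubicin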). To be noted: H69AR viability with doxorubicin, CellTiter-Glo luminescence; at 10 µM; active compounds read high. Background: In ATP-based viability assays light output follows the ATP content of the culture.
The nature of assay [4]: viability of HCT116 without oncogenic beta-catenin – human colon tumor cells, pilot screen (AID 823;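 active means cell viability at or below a set limit in both duplicate runs, the limit being the all-compound median minus 4 SD, cut at about 23% in these data, passing the limit was not always enough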;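 further: 0% = wells killed by 20 µM Hyamine and 100% = untreated DMSO cell wells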). The settings on record: HCT116 beta-catenin knockout viability, CellTiter-Glo, 60 h; at 10 µM; active compounds read low.
The nature of assay [5]: viability of PTEN-null HCT116 cells – cell-based, HCT116 clonal line, CellTiter-Glo, pilot screen (AID 824).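 Further: 0% = 20 µM Hyamine control and 100% = vehicle cell control.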 To be noted: HCT116 PTEN-deleted viability, 60 h, at 10 µM, active compounds read low.
The nature of assay [6]: RAM pathway blockade in budding yeast – dse1pr::URA3 reporter, 5-FOA selection, pilot screen (AID 869;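 active means inhibition over a set limit, the all-compound mean plus 3 SD, in both replicate runs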;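 further: 0% = DMSO wells with no growth and 100% = 10 µM 1-NA-PP1 with full growth; RAM network block rescues cells from 5-FOA so hits raise OD615 growth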). The settings on record: S. cerevisiae dse1pr::URA3 5-FOA growth, OD615, 2 d; at 10 µM; active compounds read high; strain carries analog-sensitive mutant Cbk1 kinase.
A short description of assay [7]: RAM signaling pathway blockade in yeast – S. cerevisiae, Pdr1DBD-CYC8 efflux-inhibited sensitized strain, primary screen (AID 1298;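 active means RAM network inhibition above 8.4% in each of two replicates, 3 SD over the compound average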;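 further: 0% = DMSO untreated cells without growth and 100% = 10 µM 1-NA-PP1 full growth; higher means more yeast growth rescued from 5-FOA killing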). The settings on record: S. cerevisiae cbk1-as DSE1-URA3 strain, 5-FOA growth OD615, 2 d; at 50 µM; active compounds read high.

As for `CC(=O)OC(/C(O)=C(\C#N)c1nc2ccccc2[nH]1)c1ccccc1` (stereo not drawn), the growth inhibition is 0.55% in assay [1] and 3.63% in assay [2]. Also, the viability increase in assay [3] is -0.98%. Further, the viability in assay [4] was 59.6%; in assay [5], 54.3%. The inhibition in assay [6] was 1.63%. Also, the RAM network inhibition in assay [7] is 3.42%.
Consider `O=C(C1CCCN(S(=O)(=O)c2cccc3cccnc23)C1)N1CCN(c2ccc(F)cc2)CC1` (stereo not drawn), for which the growth inhibition is 2.49% in assay [1] and 2.17% in assay [2]. In addition, the viability increase in assay [3] is -0.16%. Besides, the viability in assay [4] is 47.9%; in assay [5], 61.8%. Besides, the inhibition in assay [6] is -0.585%. For the same molecule, in assay [7], the RAM network inhibition is 2.25%.
Consider `O=C1CC(C(=O)N2CCN(c3ccc(F)cc3)CC2)CN1CCc1ccccc1` (stereo not drawn), for which the growth inhibition was -1.65% in assay [1] and 5.89% in assay [2]. The viability increase in assay [3] is -2.3%. Moreover, the viability in assay [4] is 99.2%; in assay [5], 92.6%. In addition, in assay [6], the inhibition was -0.23%. For the same molecule, in assay [7], the RAM network inhibition is 1.03%.
For `N#CCCCSc1nnc(-c2ccc(Cl)cc2)n1-c1ccccc1`, the growth inhibition in assay [1] was -4.58%; in assay [2], 9.62%. For the same molecule, the viability increase in assay [3] was -3.58%. Also, the viability is 83% in assay [4] and 93% in assay [5]. Moreover, the inhibition in assay [6] is 1.34%. For the same molecule, the RAM network inhibition in assay [7] was 4.2%.
Turning to `COc1ccc(S(=O)(=O)N2CCN(c3c(C)cccc3C)CC2)cc1OC`, the values for the growth inhibition in assay [1] and in assay [2] were -1.27% and -7.95%, respectively. In assay [3], the viability increase was -1%. The viability in assay [4] was 78.2%; in assay [5], 74.4%. Further, the inhibition in assay [6] was 0.435%. Also, in assay [7], the RAM network inhibition is 10.8%.
As to `CCOC(=O)N1CCN(C(=O)c2ccc3c(=O)n(CCC4=CCCCC4)c(=S)[nH]c3c2)CC1`, the growth inhibition is -6.92% in assay [1] and 3.16% in assay [2]. Further, the viability increase in assay [3] was -7.23%. Also, the results for the viability in assay [4] and in assay [5] were 49.1% and 45.5%, respectively. The inhibition in assay [6] is 3.38%. Moreover, the RAM network inhibition in assay [7] was 4.35%.
On to `O=c1oc(-c2cc3ccccc3o2)nc2sc3c(c12)CCCC3`, for which the values for the growth inhibition in assay [1] and in assay [2] were -10.5% and -6.6%, respectively. Besides, in assay [3], the viability increase was 3.77%. In addition, the viability in assay [4] is 74.4%; in assay [5], 56.9%. Further, the inhibition in assay [6] was 2.1%. Moreover, the RAM network inhibition in assay [7] was 4.52%.
For the molecule `O=C(NC1CCCCC1)N1CCCCCC1`, the growth inhibition in assay [1] was 1.12%; in assay [2] it was -18%. Also, the viability increase in assay [3] was -0.52%. Besides, the viability was 96.6% in assay [4] and 97.5% in assay [5]. For the same molecule, the inhibition in assay [6] was 0.64%. Also, the RAM network inhibition in assay [7] was 3.56%.
Regarding `CCCOc1ccccc1C1NC(=O)NC(C)=C1C(=O)OCCOC(C)C` (stereo not drawn), the growth inhibition in assay [1] was -12.9%; in assay [2], -13.2%. In addition, the viability increase in assay [3] is -2.17%. Also, the viability was 89.5% in assay [4] and 91.4% in assay [5]. The inhibition in assay [6] was 0.325%. Besides, the RAM network inhibition in assay [7] is 5.61%.
As for `CCCCNc1ncnc2c1cnn2-c1ccc(Cl)cc1`, the results for the growth inhibition in assay [1] and in assay [2] were -7.84% and -18.1%, respectively. Also, the viability increase in assay [3] is -6.6%. Also, the viability in assay [4] is 17.3% (active); in assay [5] it was 20.4% (active). In addition, the inhibition in assay [6] is 0.835%. For the same molecule, the RAM network inhibition in assay [7] was 5.62%.
Turning to `Brc1ccc(-c2nc(-c3ccccn3)no2)o1`, the figures for the growth inhibition in assay [1] and in assay [2] were 0.205% and 13%, respectively. Besides, the viability increase in assay [3] is -4.55%. The viability in assay [4] was 73.8%; in assay [5], 67.5%. Besides, the inhibition in assay [6] is 2.41%. Moreover, the RAM network inhibition in assay [7] is 2.05%.
`COc1cc(OC)cc(C(=O)NCCn2ccc3ccccc32)c1`: the growth inhibition in assay [1] is -5.04%; in assay [2] it was 0.31%. The viability increase in assay [3] is -3.92%. In addition, the figures for the viability in assay [4] and in assay [5] were 92.8% and 92.3%, respectively. Also, the inhibition in assay [6] was 1.16%. Also, the RAM network inhibition in assay [7] is 7.95%.
For the molecule `CCOC(=O)c1c(C)c(-c2ccccc2)n(CC(=O)N2CCN(C)CC2)c1C`, the growth inhibition is -19% in assay [1] and -24.2% in assay [2]. The viability increase in assay [3] was -2.94%. The viability in assay [4] and in assay [5] was 102% throughout. In assay [6], the inhibition is 2.83%. Further, the RAM network inhibition in assay [7] is 2.67%.
On to `Cc1cc(C(F)(F)F)nc(NCc2ccc(F)cc2)n1`, for which the growth inhibition was -1.39% in assay [1] and -13% in assay [2]. Besides, in assay [3], the viability increase is -1.57%. The viability in assay [4] was 90.5%; in assay [5], 86.7%. Further, in assay [6], the inhibition was 1.39%. Moreover, the RAM network inhibition in assay [7] was 0.79%.
For `CC(C)Nc1ncnc2c1cnn2-c1ccc(Cl)cc1`, the growth inhibition in assay [1] is 5.42%; in assay [2], -5.25%. For the same molecule, the viability increase in assay [3] was -3.14%. The results for the viability in assay [4] and in assay [5] were 83.3% and 72.6%, respectively. Besides, the inhibition in assay [6] is 1.14%. The RAM network inhibition in assay [7] was -0.94%.
As for `O=C(CCn1c(=O)sc2ccccc21)NCc1ccccc1`, the growth inhibition is 4.34% in assay [1] and -2.52% in assay [2]. Also, the viability increase in assay [3] is -0.79%. Also, the figures for the viability in assay [4] and in assay [5] were 107% and 105%, respectively. Besides, the inhibition in assay [6] was 2%. The RAM network inhibition in assay [7] was 2.7%.
For the molecule `COCCNC(=O)c1cc(-c2ccc(Cl)c(Cl)c2)on1`, the growth inhibition in assay [1] is -2.25%; in assay [2], -1.81%. Further, in assay [3], the viability increase was -0.93%. Besides, the values for the viability in assay [4] and in assay [5] were 82.5% and 87.8%, respectively. For the same molecule, in assay [6], the inhibition is 0.18%. Also, the RAM network inhibition in assay [7] is 5.68%.
Take `CCOC(=O)N1CCC(NC(=O)Cn2cc3c(n2)CCCC3)CC1`: the growth inhibition in assay [1] was -1.57%; in assay [2] it was -0.65%. The viability increase in assay [3] was -3.35%. Further, the viability is 107% in assay [4] and 92.5% in assay [5]. The inhibition in assay [6] is 2.6%. Also, in assay [7], the RAM network inhibition was 2.81%.
With `CCCOc1ccc(C(=O)NCc2ccco2)cc1`, the growth inhibition in assay [1] is -13.1%; in assay [2], -4.49%. Also, the viability increase in assay [3] was -1.42%. The values for the viability in assay [4] and in assay [5] were 98% and 93.5%, respectively. Also, the inhibition in assay [6] is 0.43%. In addition, the RAM network inhibition in assay [7] was 2.65%.
With `CCOc1cc(C(=O)NCCN2CCOCC2)cc(OCC)c1OCC`, the growth inhibition in assay [1] was -5.59%; in assay [2], -3.11%. Further, the viability increase in assay [3] is -3.76%. The viability is 91.3% in assay [4] and 96.4% in assay [5]. Also, the inhibition in assay [6] was -0.045%. Moreover, the RAM network inhibition in assay [7] was 2.61%.
Consider `O=C1CCC(=O)N1c1cccc(-c2nc3ccccc3o2)c1`, for which the growth inhibition in assay [1] is -7.93%; in assay [2], -2.65%. Moreover, the viability increase in assay [3] was 0.42%. Besides, the viability in assay [4] was 106%; in assay [5], 105%. In addition, the inhibition in assay [6] is -0.245%. Moreover, in assay [7], the RAM network inhibition was 4.59%.
Turning to `CCN(CC)c1ccc(C=Nc2ccc(C#N)cc2)c(O)c1`, the growth inhibition is -18.8% in assay [1] and -19.5% in assay [2]. Further, the viability increase in assay [3] was -0.93%. Besides, the viability is 99.4% in assay [4] and 96.3% in assay [5]. In addition, the inhibition in assay [6] was 1.43%. For the same molecule, the RAM network inhibition in assay [7] is 5.13%.
Take `O=C(c1ccc(S(=O)(=O)N2CCCC2)cc1)N1CCCc2ccccc21`: the growth inhibition was -17.6% in assay [1] and -13.7% in assay [2]. Also, in assay [3], the viability increase was -4.87%. In addition, the viability in assay [4] is 95.1%; in assay [5], 92.4%. In assay [6], the inhibition is 0.11%. For the same molecule, the RAM network inhibition in assay [7] is 1.2%.
As to `CN1C(=O)/C(=C2\SC(=S)N(C(CCC(=O)O)C(=O)O)C2=O)c2ccccc21` (stereo not drawn), the growth inhibition in assay [1] is 2.35%; in assay [2], -1.85%. Moreover, in assay [3], the viability increase was -2.67%. The results for the viability in assay [4] and in assay [5] were 107% and 98.8%, respectively. The inhibition in assay [6] is 1.11%. Moreover, in assay [7], the RAM network inhibition was 0.96%.
